Assay outcomes from PubChem BioAssay.
PfGluPho inh – PfG6PD (Plasmodium falciparum) enzyme inhibition. hit rate 0.78% among 350,000. PfGluPho enzyme, NADPH resazurin-diaphorase fluorescence. inhibition, % at 20 µM. AID 504690;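 active means inhibition reaching at least a set limit at 20 µM in the primary screen, cut at about 59% in these data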;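 further: 0% = DMSO wells with substrate and 100% = DMSO wells lacking glucose-6-phosphate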
Beta2AR agonist – agonists of human beta-2 adrenergic receptor inducing internalization | P07550 | Am2.2-beta2AR cells, FAP receptor internalization, flow cytometry | response, % (no concentration beside the values) | hit rate 0.43% among 340,000;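 active means response above a set limit, near 3 SD of response in nonfluorescent compounds, cut at about 42% in these data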
APJ antag – APJ receptor antagonism. CHO-K1 APJ beta-arrestin complementation, luminescence. P35414. hit rate 0.32% among 330,000. inhibition, % at 20 µM;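 active means inhibition above about 40% at 20 µM, limit read from the data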;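 further: cells challenged with 10 nM apelin-13 agonist together with compound; plate controls were apelin-13 plus DMSO wells for no effect and DMSO wells lacking apelin-13 for full effect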
APJ ag – activates the human apelin receptor APJ | hit rate 0.11% among 330,000 | AID 2520 | P35414 | activation, % at 20 µM | CHO-K1 APJ PathHunter beta-arrestin, luminescence; 0% DMSO wells, 100% apelin;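 active means activation more than six SD over the plate average, tested at 20 µM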;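 further: 0% = DMSO alone and 100% = apelin-13 at 10 nM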
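Test system: CHO-K1 APJ beta-arrestin complementation cell line | Compound: Single test compound dose, 20 µM final, 1% DMSO | Incubation: Compound 90 min 25 °C, reagent 1 h | Measured by: beta-gal luminescence | Read-out basis: APJ–arrestin association signal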
CXCR6 block – inhibitors of human CXCR6 receptor; O00574; CHO-K1 PathHunter CXCR6 beta-arrestin, luminescence; inhibition, % at 20 µM; hit rate 0.36% among 360,000; AID 602244; in the data active means inhibition above about 34%, passing the limit was not always enough;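 further: antagonist mode with CXCL16 agonist at 10 nM final; 0% = 10 nM CXCL16 with DMSO and 100% = unstimulated wells without agonist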
Target sequence (O00574 whole entry, looked up): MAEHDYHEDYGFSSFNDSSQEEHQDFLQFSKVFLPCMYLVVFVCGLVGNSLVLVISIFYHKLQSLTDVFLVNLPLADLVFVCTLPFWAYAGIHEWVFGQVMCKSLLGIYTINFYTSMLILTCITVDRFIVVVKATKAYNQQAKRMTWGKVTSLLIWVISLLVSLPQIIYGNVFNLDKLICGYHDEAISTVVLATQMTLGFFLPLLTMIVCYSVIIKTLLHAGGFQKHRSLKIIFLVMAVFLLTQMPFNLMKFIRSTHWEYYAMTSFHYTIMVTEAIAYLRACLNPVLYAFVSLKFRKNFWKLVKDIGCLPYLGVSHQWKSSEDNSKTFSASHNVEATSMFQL
CCR6 antag – antagonists of human CCR6 receptor | P51684 | CHO-K1 CCR6 PathHunter beta-arrestin, luminescence, CCL20-stimulated | inhibition, % at 20 µM | hit rate 0.49% among 340,000 | AID 493098;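 active means compounds whose inhibition of the agonist-driven luminescence signal at 20 µM reaches about 50%, limit read from the data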;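 further: cells stimulated with CCL20 at 14 nM final; plate controls were DMSO with CCL20 for no effect and DMSO without agonist for full effect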
PfG6PD confirm – confirmation of Plasmodium falciparum G6PD inhibitors; shares compounds with PfGluPho inh; recombinant PfGluPho, NADPH-diaphorase-resazurin fluorescence; inhibition, % at 20 µM; hit rate 34% among 2,400; AID 504753;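 active means inhibition of at least 50% at 20 µM in any single replicate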;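 further: 0% = DMSO with substrate and 100% = DMSO lacking glucose-6-phosphate substrate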
Diaph ctr 10uM – counter-screen for P. falciparum G6PD inhibitors: diaphorase inhibitors, oxidizers | shares compounds with PfGluPho inh | diaphorase-coupled resazurin reduction, fluorescence, NADPH 10 uM | inhibition, % at 20 µM | hit rate 39% among 820 | AID 504862;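 active means average inhibition reaching 50% or more with the compound at 20 µM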;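 further: resorufin red fluorescence formed as diaphorase reduces resazurin using NADPH; 0% = DMSO with enzyme and 100% = DMSO without enzyme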
Diaphorase 30uM – inhibits diaphorase or oxidizes, flagging false PfG6PD hits; shares compounds with PfGluPho inh; Diaphorase/resazurin coupled assay, resorufin fluorescence, 30 uM NADPH; inhibition, % at 20 µM; hit rate 29% among 820;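 active means inhibition averaging 50% or more, tested at 20 µM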;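 further: 0% = DMSO with enzyme and 100% = DMSO wells lacking diaphorase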
* marks the source's active call; other numbers are inactive results; x = not tested or not shown; ! = not confirmed by another sample. The list is not random: actives were taken first. Their share in the collection is about 1.7%.

SMILES	PfGluPho inh	Beta2AR agonist	APJ antag	APJ ag	CXCR6 block	CCR6 antag	PfG6PD confirm	others
CO/N=C/c1ccc(Oc2ccc([N+](=O)[O-])cc2[N+](=O)[O-])c(OC)c1	94*	4	-37	1	-4	0	44
CCc1cc(-c2n[nH]c(C)c2-c2nc3ccccc3n2C)c(O)cc1O	61*	1	-9	-3	-2	10	49*	Diaph ctr 10uM=28;Diaphorase 30uM=26
COc1ccccc1-c1cnc(C(O)c2cc(Cl)cc(Cl)c2)[nH]1 (stereo unspecified)	x	x	x	x	-12	x	x
COc1ccc(C(=O)COC(=O)CN2C(=O)C3C4CCC(C4)C3C2=O)cc1 (stereo unspecified)	3	0	7	-2	0	1	x
CCOC(=O)c1c(NC(=O)COC(=O)c2nccnc2N)sc(C(=O)N(C)C)c1C	-5	2	-26	5	-7	17	x
COCCSc1nnc(NC(=O)c2ccc3c(c2)OCO3)s1	71*	-2	4	-3	7	-4	34
Cc1cccc(C(=O)N[C@H](C(=O)Nc2ccc3c(c2)OCO3)C(C)C)c1	-2	6	-7	-7	1	20	x
O=C(Nc1ccccc1)Nc1sccc1-c1nc2ccccc2s1	84*	26	2	3	3	-5	3
O=C(COc1ccccc1)NCC(=O)N/N=C/c1cc(Br)ccc1OCc1ccccc1	81*	8	16	-4	6	17	29
Cc1ccccc1NC(=O)Cn1nnc(-c2ccc(N3CCOCC3)cc2)n1	-3	2	3	-3	3	-12	x
CC(C)[C@H](NC(=O)N1CCn2c1nc1ccccc12)C(=O)NCc1ccccc1Cl	-6	-6	22	-2	-3	7	x
CCCC1(CCC)NC(=O)N(CC(=O)Nc2ccc(Cl)c(S(=O)(=O)N3CCOCC3)c2)C1=O	9	8	-3	-2	-3	7	x
N#Cc1ccc(Oc2cccc3cccnc23)c([N+](=O)[O-])c1	102*	7	-22	0	-6	8	70*	Diaph ctr 10uM=64*;Diaphorase 30uM=43
COc1ccccc1/C=N/NC(=O)c1nnn(-c2nonc2N)c1-c1cccs1	93*	3	8	5	-6	1	55*	Diaph ctr 10uM=85*;Diaphorase 30uM=67*
CC(O)c1cc2c(s1)c1cnn(Cc3ccccc3F)c(=O)c1n2C (stereo unspecified)	-18	1	4	-2	-2	2	x
COc1cccc(Nc2cc(C)c3ccccc3n2)c1	61*	6	-13	-3	-3	-4	-10
C/C(=N/Nc1ccccc1[N+](=O)[O-])c1ccc([N+](=O)[O-])cc1	-1	10	15	-2	-4	2	x
Cc1c(N=C2C=C(Br)C(=O)C(Br)=C2)c(=O)n(-c2ccccc2)n1C	98*	1	-61	-1	-9	30	103*	Diaph ctr 10uM=38;Diaphorase 30uM=11
Cn1cc(C2=C(c3ccc(Cl)cc3Cl)C(=O)NC2=O)c2ccccc21	66*	-250	15	-4	15	39	-1
CCOC(=O)c1c2c(n(-c3ccc(OC)cc3)c1C)C(=O)C(=O)c1ccccc1-2	72*	12	x	x	26	34	36
CN[C@@H](CO)C(=O)NC[C@H]1O[C@@H](n2cc(C)c(=O)[nH]c2=O)C[C@@H]1O	-18	x	x	x	-1	x	x
COc1cccc(C(=O)Nc2sc(C(C)C)cc2C(N)=O)c1OC	98*	5	10	0	0	13	23
Cc1c(Cl)cccc1N=C1NC(=O)CS1	66*	x	x	x	-1	x	43
CC(NC(=O)CCC(=O)Nc1ccccc1O)c1ccccc1 (stereo unspecified)	4	4	1	-3	-1	-8	x
O=C(CN1C(=O)C2CC=CCC2C1=O)Nc1ccc(OC(F)(F)F)cc1 (stereo unspecified)	6	3	-20	1	-3	-1	x
SMILES	PfGluPho inh	Beta2AR agonist	APJ antag	APJ ag	CXCR6 block	CCR6 antag	PfG6PD confirm	others
COc1ccc(C2=NOC(Cn3nc(C(=O)NCc4ccco4)cc3-c3ccccc3)C2)cc1 (stereo unspecified)	7	8	3	0	5	3	x
CS(=O)(=O)N(CC(=O)N/N=C/c1cc([N+](=O)[O-])ccc1Cl)c1ccccc1	54	-3	0	7	-5	-1	x
CC1(C)Cc2ccccc2C(NNC(=O)c2ccccc2)=N1	-5	-3	3	-4	12	8	x
O=C(c1ccco1)N1CCN(C(=O)c2[nH]c(C(F)(F)F)nc2-c2ccccc2)CC1	x	x	x	x	2	x	x
O=C1C=CC(=Nc2ccc3c(c2)Cc2cc(F)ccc2-3)O1	61*	9	x	x	-1	5	4
NC(=S)N/N=C/c1c[nH]c2ccc(OCc3ccccc3)cc12	60*	-10	-19	5	2	-14	27
COn1c(-c2ccc(Cl)cc2)nc2ccc(Cl)cc21	66*	-10	23	-1	-6	9	8
Cc1cccc(-c2nc3ccccc3c(=O)n2NC(=S)N(C)C)c1	62*	5	15	4	2	-6	32
CC(=O)c1c(C)[nH]c(C(=O)OCc2cccc(Cl)c2)c1C	3	-14	14	0	-8	12	x
CCN1CCN(C(=O)CN2C(=O)COc3ccc(S(=O)(=O)N4CCOCC4)cc32)CC1	-8	6	-4	-7	-15	10	x
CCN1C(=O)[C@@H]2[C@@H]3CN(S(=O)(=O)c4ccc(C)cc4)[C@@H](c4ccccc4F)[C@@H]3C(=O)C[C@@H]2C1=O	x	x	x	x	-7	x	x
Cc1cc(C)c2c(n1)sc1c(N3CCCCC3)ncnc12	70*	17	14	-3	2	4	0
COc1c(O)c(O)c2oc(-c3ccccc3)cc(=O)c2c1OC	98*	-20	-139	-1	-6	1	79*	Diaph ctr 10uM=67*;Diaphorase 30uM=30
COC(=O)CCC(=O)OC1(C)C(=O)C=C2C=C(C3CC3)N(CCc3ccccn3)C=C2C1=O (stereo unspecified)	63*	-5	-17	9	-28	-10	26
